The source of these data is ChEMBL document CHEMBL1137995, “Synthesis of some newer analogues of substituted dibenzoyl phenol as potent anti-inflammatory agents” (Bioorg Med Chem Lett, 2004).

In general, ED50 refers to the midpoint of the dose-response relation. For orientation: Inhibition means the share of the control response that was lost under treatment. Low readings indicate little suppression, high ones strong suppression.

Data set [1] is described as follows: Acute lethal dose of compound was determined in mice when administered perorally. It is filed as ADME. The conditions noted are these: mouse, in vivo, po; read-out: ALD50. The essentials: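 Albino mice (25–30 g), groups of 10 per dose level, given test compound at several dose levels. Percent mortality in each group was recorded 24 h after dosing. The approximate 50% lethal dose (ALD50) was calculated by the Smith method.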

The species entered for data set [2] is Rattus norvegicus. Briefly: Effective dose of compound for anti-inflammatory activity. The format is functional.
The test system of data set [3] is Rattus norvegicus. Description: Ulcerogenic activity was measured in fasting rat with hyperaemia on peroral administration of 100 mg/kg. The format is functional. The conditions noted are these: route oral. The method in brief:
(§1)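 Rats (200–230 g), ten per group, fasted 24 h, given a single oral dose of 100, 200 or 400 mg/kg. Animals were killed 5 h after dosing. Stomach and small intestine were examined under a microscope for hyperaemia, epithelial shedding, petechiae, frank haemorrhage, and erosion or ulceration. Values are percent of animals showing hyperaemia or showing ulcer.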

The subject of data set [4] is Rattus norvegicus. Briefly: Ulcerogenic activity was measured in fasting rat with hyperaemia on peroral administration of 200 mg/kg. It is filed as functional. The conditions noted are these: route oral. The essentials:
as §1

In data set [5] the test system is Rattus norvegicus. Briefly: Ulcerogenic activity was measured in fasting rat with hyperaemia on peroral administration of 400 mg/kg. As to conditions: route oral. The format is functional. The essentials:
as §1

The species named for data set [6] is Oryctolagus cuniculus. Description: Percent inhibition of cyclooxygenase activity of compound at 10 uM concentration; No inhibition. It is filed as functional. The essentials: (§2)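 Microsomes came from rabbit distal colon mucosa, homogenized in Tris pH 8.0, centrifuged, resuspended and recentrifuged, and used immediately. Microsomes were preincubated with test agent 10 min at 37 °C in Tris–HCl pH 8.0 containing 2 mM glutathione, 5 mM L-tryptophan and 1 µM haematin. Then 20 µM arachidonic acid with [1-14C] tracer was added and reacted 5 min at 37 °C. PGE2 was separated by HPLC, radioactivity counted by scintillation, and inhibition taken against paired controls.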

Data set [7] relates to Rattus norvegicus. Description: Ulcerogenic activity was measured in fasting rat with ulcer on peroral administration of 100 mg/kg. The format is functional. As to conditions: route oral. The essentials: as §1
In data set [8] the test system is Rattus norvegicus. Description: Ulcerogenic activity was measured in fasting rat with ulcer on peroral administration of 200 mg/kg. The format is functional. The conditions noted are these: route oral. The method in brief: as §1
Data set [9] concerns Rattus norvegicus. Description: Ulcerogenic activity was measured in fasting rat with ulcer on peroral administration of 400 mg/kg. It is filed as functional. The conditions noted are these: route oral. The method in brief:
as §1

Data set [10] concerns Rattus norvegicus. Briefly: Percent of carageenam induced paw oedema inhibition in rat as a measure of anti-inflammatory activity at 20 mg/kg dose on peroral administration. It is filed as functional. As to conditions: route oral. The method in brief:
(§3)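 Albino rats (125–160 g), five per group, dosed orally at 20, 40 or 80 mg/kg. After 30 min, 0.2 mL of 1% carrageenan in 0.9% NaCl was injected subcutaneously into the plantar aponeurosis of the hind paw. Paw volume was read by water plethysmometer at injection and at 3 h. Inhibition = (1 − Gt/Gc) × 100 against a carrageenan-only control group of five rats.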

Data set [11] relates to Rattus norvegicus. Description: Percent of carageenam induced paw oedema inhibition in rat as a measure of anti-inflammatory activity at 40 mg/kg dose on peroral administration. As to conditions: route oral. The format is functional. The essentials:
as §3

In data set [12] the test system is Rattus norvegicus. Briefly: Percent of carageenam induced paw oedema inhibition in rat as a measure of anti-inflammatory activity at 80 mg/kg dose on peroral administration. The format is functional. The conditions noted are these: route oral. The method in brief: as §3
For data set [13], the species on record is Oryctolagus cuniculus. Description: Percent inhibition of cyclooxygenase activity of compound at 10 uM concentration. The format is functional. The essentials:
as §2

Active and inactive are the calls of the source. No cut-off for these calls is given here. Bounds are passed on as bounds.

For the compound `Cc1cc(C(=O)c2ccccc2)c(O)c(C(=O)c2ccccc2)c1`, the LD50 in data set [1] is over 1000 mg/kg. Further, the ED50 in data set [2] came out at 77.5 mg/kg. Also, the Ulcerogenic activity in data set [3] was 20%; in data set [4], 40%; in data set [5], 60%; in data set [7], 40%; in [8] it was 50%; in data set [9], 80%. The inhibition entry in data set [6] is “inactive”. For the same compound, the “Antiinflammatory Activity” value stood at 13.7% in data set [10], 22.2% in data set [11] and 45.5% in [12].

Turning to `Cc1ccc(C(=O)c2cc(C(=O)c3ccccc3)cc(C)c2O)cc1`, in data set [1], the LD50 was over 1000 mg/kg. The compound also had an ED50 in [2] of 62.5 mg/kg. The Ulcerogenic activity was 70% in data set [3]; 90% in [4]; 100% in data set [5]; 10% in [7]; 20% in [8]; 40% in [9]. In addition, the “Antiinflammatory Activity” value in data set [10] came to 20.1%; in [11] it was 29.1%; in data set [12], 62.8%. Also, the Inhibition in data set [13] is on record as 40%.

For `CCCCC1C(=O)N(c2ccccc2)N(c2ccccc2)C1=O` [PHENYLBUTAZONE], the Ulcerogenic activity is given as 30% in [3]; 60% in data set [4]; 90% in [5]; 30% in data set [7]; 60% in data set [8]; 90% in data set [9]. The figures for the “Antiinflammatory Activity” value in data set [10], in data set [11] and in [12] were 31.3%, 35.5% and 57.2%, respectively. Moreover, the Inhibition in data set [13] is given as 89%.

On to `CC(=O)Oc1ccccc1C(=O)O` [ASPIRIN], for which the ED50 in data set [2] amounted to 98.3 mg/kg. The Ulcerogenic activity in [3] is 30%; in data set [4] it was 60%; in data set [5], 90%; in [7] it was 80%; in data set [8] it was 90%; in [9], 90%. In addition, the figures for the “Antiinflammatory Activity” value in [10], in [11] and in data set [12] were 30.4%, 35.5% and 59.6%, respectively. The same compound returned an Inhibition in data set [13] of 99%.

With `Cc1ccc(C(=O)c2cc(C)cc(C(=O)c3ccc(C)cc3)c2O)cc1`, in data set [1], the LD50 was over 1000 mg/kg. In data set [2], the 50% effect level (ED50) was put at a dose of 60.2 mg/kg. Also, the Ulcerogenic activity was 50% in [3]; 70% in [4]; 100% in data set [5]; 20% in data set [7]; 30% in data set [8]; 40% in [9]. For the same compound, the “Antiinflammatory Activity” value in [10] came out at 22.2%; in [11] it was 45.4%; in data set [12] it was 77.1%. Besides, in data set [13], the Inhibition worked out at 87%.

As for `Cc1cc(C(=O)c2cccc(Cl)c2)c(O)c(C(=O)c2cccc(Cl)c2)c1`, the LD50 in data set [1] was over 1000 mg/kg. The compound also came in with an ED50 in [2] of 51.2 mg/kg. Also, the Ulcerogenic activity is reported as 30% in data set [3]; 60% in data set [4]; 90% in data set [5]; 10% in [7]; 20% in [8]; 12% in data set [9]. The inhibition result in data set [6] is “inactive”. Besides, the figures for the “Antiinflammatory Activity” value in data set [10], in data set [11] and in data set [12] were 30.3%, 48.2% and 94.1%, respectively.

With `Cc1cc(C(=O)c2ccccc2C)c(O)c(C(=O)c2ccccc2C)c1`, the LD50 in data set [1] was over 1000 mg/kg. The 50% effect level in [2] (ED50) was put at a dose of 77.2 mg/kg. The Ulcerogenic activity is on record as 50% in data set [3]; 70% in [4]; 90% in data set [5]; 5% in data set [7]; 10% in [8]; 15% in [9]. For the same compound, the “Antiinflammatory Activity” value in data set [10] turned out to be 16.6%; in [11], 33.2%; in data set [12], 64.1%. Also, in data set [13], the Inhibition stood at 70%.

As for `Cc1ccccc1C(=O)c1cc(C)c(O)c(C(=O)c2ccccc2)c1`, in data set [1], the LD50 is over 1000 mg/kg. The compound further yielded an ED50 in data set [2] of 78.3 mg/kg. Moreover, the Ulcerogenic activity in data set [3] came out at 40%; in data set [4], 60%; in data set [5] it was 100%; in data set [7], 10%; in [8] it was 20%; in data set [9], 40%. For the same compound, the figures for the “Antiinflammatory Activity” value in [10], in data set [11] and in [12] were 14.1%, 29.5% and 55.3%, respectively. For the same compound, the Inhibition in [13] was determined as 20%.
